{"source": "paper PMC10028500", "about": "(RSC Advances, 2023)", "key": {"[1]": {"test_system": "Liver (HepG2) cancer cell line", "experiment": "IC50 by MTT assay, HepG2", "assay_type": "cell-based", "details": "HepG2, 48 h", "procedure,_shortened": "(§1)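 Cells were grown in DMEM at 37 °C, 5% CO2, 95% humidity, trypsinised and counted by trypan blue/hemocytometer. 10^4 cells per well were incubated 24 h, then test compound (3.5, 7, 14, 28, 56 μM; four replicates each) was added at ~70% confluence for 48 h. MTT (0.5 mg/mL) ran 4 h, then DMSO 15 min at room temperature, read at 595 nm. IC50 came from viability vs concentration curves.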"}, "[2]": {"test_system": "breast (MCF-7) cancer cell line", "experiment": "IC50 by MTT assay, MCF-7", "assay_type": "cell-based", "details": "MCF-7, 48 h", "procedure,_shortened": "as §1"}, "HepG2 cells": {"test_system": "HepG2 cells", "experiment": "Flow cytometry analysis of the cell cycle of HepG2", "assay_type": "cell-based", "details": "HepG2, 24 h, around IC50 concentration", "procedure,_shortened": "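HepG2 cells (ca. 1 × 10^6) were seeded 24 h, then exposed to test compound for 24 h. Cells were harvested with 0.25% trypsin, spun 5 min at 1500 rpm, washed twice in PBS and fixed in 70% ethanol for 4 h at −20 °C. They were taken up in cold PBS with RNase A, stained with propidium iodide for 1 h in the dark and analysed by flow cytometry.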"}, "ct-DNA [3]": {"test_system": "ct-DNA", "details": "cited from earlier work"}, "ct-DNA [4]": {"test_system": "ct-DNA", "details": "cited from earlier work", "remark": "listed apart in the source"}}, "data": [{"smiles": "N.N.[Cl][Pt][Cl]", "note": "[Cisplatin]", "values": [{"measurement": "IC50", "setting": "[1]", "value": "19.7 ± 1.53", "unit": "µM"}, {"measurement": "IC50", "setting": "[2]", "value": "18.4 ± 2.72", "unit": "µM"}, {"measurement": "cell population in the G1/G0, S and G2/M phases vs control", "setting": "HepG2 cells", "value": "decreases"}, {"measurement": "cell population in the sub-G phase", "setting": "HepG2 cells; control ca. 1%", "value": 47.3, "unit": "%"}]}, {"smiles": "[Cl-].[Pt+2].c1ccc(-c2cccc(-c3ccccn3)n2)nc1", "note": "[Pt(terpy)Cl]", "values": [{"measurement": "DNA binding mode", "setting": "ct-DNA [3]", "value": "shifts gradually from the intercalation mode to the covalent binding mode"}]}, {"smiles": "CC[n+]1c(-c2ccccc2)c2cc(N)ccc2c2ccc(N)cc21", "note": "[ethidium bromide]", "values": [{"measurement": "binding constant (KEB) of ethidium bromide to DNA", "setting": "ct-DNA [4]", "value": "1 × 10^5"}]}]}
